DENV2 CPE = inhibitors of DENV2 cytopathic effect, primary screen, cell-based, plate reader, single concentration | AID 651640, 2012 | DENV2-infected cells, cytopathic effect rescue | CPE inhibition, % at 9.99 µM | actives 1.7% (n = 350,000); in the data active = CPE inhibition above about 20%, passing the limit was not always enough; inconclusive = no clear call, values can overlap the other calls; tested in BHK-21 cells;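 also: 0% = median of neutral control wells and 100% = median of positive control wells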
E-sel inducer = E-selectin induction in HUVECs, primary screen, imaging, HUVEC, immunofluorescence imaging, single point. P16581. normalized: neutral wells 0, TNF-alpha wells 100. activation, % at 7.58 µM. actives 0.37% (n = 260,000). AID 686992, 2013;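 active = mean E-selectin-positive cell signal at least 10% of the positive control, reached in at least 60% of replicates, without over 20% cell loss; inconclusive = no rule given, readout overlaps actives, possibly toxicity-flagged; inactive = the rest, including those meeting only one limit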
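Assay system: HUVEC, human umbilical vein endothelial cells / Amount: 3,000 HUVEC/well / Controls: TNF-alpha positive control, DMSO neutral control / Compound dosing: single concentration / Medium: EGM-2 over gelatin coat / Evaluation: percent E-selectin-positive cells / Signal: immunofluorescence imaging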
SIRT5 inh = SIRT5 desuccinylase inhibitors, primary screen, biochemical, fluorescence imaging, single point, set 5; inhibition, % at 15 µM; NAD-dependent protein deacylase sirtuin-5, mitochondrial (Homo sapiens), Q9NXA8; actives 1.1% (n = 330,000); AID 652115, 2013; Purified SirT5, succinyl-peptide AMC, trypsin-coupled fluorescence; in the data active = inhibition above about 15%; inconclusive = no clear call, values can overlap the other calls
Target sequence (Q9NXA8 whole entry, looked up): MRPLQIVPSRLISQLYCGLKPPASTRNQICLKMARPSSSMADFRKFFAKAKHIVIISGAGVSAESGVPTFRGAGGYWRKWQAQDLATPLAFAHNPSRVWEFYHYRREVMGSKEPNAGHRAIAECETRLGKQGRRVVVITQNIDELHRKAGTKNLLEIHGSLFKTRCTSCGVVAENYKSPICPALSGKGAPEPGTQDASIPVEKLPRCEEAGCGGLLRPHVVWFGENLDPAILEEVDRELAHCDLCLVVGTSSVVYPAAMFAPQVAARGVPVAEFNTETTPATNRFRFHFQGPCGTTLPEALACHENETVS
Active calls of the source: *; ! = not confirmed by another sample. Rows were chosen to be rich in hits. Some 2.8% of all compounds tested hit in one or more screens of this group.

Results for C[C@H]1CCCCO[C@@H](CN(C)Cc2ccc(C(F)(F)F)cc2)[C@@H](C)CN([C@@H](C)CO)C(=O)c2cc(NS(=O)(=O)c3ccc(F)cc3)ccc2O1 ?
DENV2 CPE: -7.5; E-sel inducer: 0.0; SIRT5 inh: 20.4*

How did COc1ccc(S(=O)(=O)Nc2ccc3c(c2)C(=O)N([C@H](C)CO)C[C@H](C)[C@H](CN(C)S(=O)(=O)c2ccc(C)cc2)OCCCC[C@H](C)O3)cc1 do in these assays?
DENV2 CPE: -3.4; SIRT5 inh: 12.5

How did COc1ccc(Cl)cc1N(C(=O)c1ccco1)C(C(=O)NC1CCCC1)c1ccncc1 (stereo unspecified) do in these assays?
DENV2 CPE: 2.9; E-sel inducer: -0.1; SIRT5 inh: 0.2

What do the screens show for `CC(C)NC(=O)N(C)C[C@@H]1Oc2ccc(NC(=O)CCN3CCOCC3)cc2C(=O)N([C@H](C)CO)C[C@H]1C`?
DENV2 CPE: -2.3; E-sel inducer: 65.5*; SIRT5 inh: -2.7

What do the screens show for `C[C@H](CO)N1C[C@H](C)[C@@H](CN(C)C(=O)Nc2ccc3c(c2)OCO3)Oc2c(NS(=O)(=O)c3ccccc3)cccc2C1=O`?
DENV2 CPE: 28.3*!; E-sel inducer: 0.1; SIRT5 inh: 1.0

What do the screens show for `COC(=O)C1=C(C)N(Cc2ccccc2C(F)(F)F)C(=NCc2ccc3c(c2)OCO3)NC1c1cccc(F)c1` (stereo unspecified)?
DENV2 CPE: -0.4; E-sel inducer: -0.1; SIRT5 inh: 16.9*

What do the screens show for `COc1cccc(NC(=O)CN(C)C(=O)CCSc2ccc(C)cc2)c1`?
DENV2 CPE: -7.0; E-sel inducer: -0.7; SIRT5 inh: -1.2

What do the screens show for `COc1ccc(S(=O)(=O)N(C)C[C@H]2Oc3ccc(NS(=O)(=O)c4ccc(F)cc4)cc3C(=O)N([C@@H](C)CO)C[C@@H]2C)cc1`?
DENV2 CPE: 3.9; E-sel inducer: -0.2; SIRT5 inh: -3.5

How did C[C@@H]1CN([C@H](C)CO)C(=O)Cc2cc(NS(=O)(=O)c3ccc(Cl)cc3)ccc2O[C@H]1CN(C)CC1CCCCC1 do in these assays?
DENV2 CPE: -3.1; E-sel inducer: -11.1; SIRT5 inh: 13.8

How did CN1C(=O)[C@H]2[C@@H](c3ccccc3)N[C@]3(CCCN(Cc4ccco4)C3=O)[C@H]2C1=O do in these assays?
DENV2 CPE: -13.8; E-sel inducer: -0.2; SIRT5 inh: -1.5

How did COc1ccc(S(=O)(=O)Nc2ccc3c(c2)CC(=O)N([C@@H](C)CO)C[C@H](C)[C@H](CN(C)Cc2ccc4c(c2)OCO4)O3)cc1 do in these assays?
DENV2 CPE: 28.2*; E-sel inducer: -0.1; SIRT5 inh: 3.6

How did CS(=O)(=O)Nc1ccc2c(c1)[C@H]1C[C@@H](CC(=O)NCC3CC3)O[C@@H](CO)[C@H]1O2 do in these assays?
DENV2 CPE: 0.4; E-sel inducer: 0.3; SIRT5 inh: -1.4

What do the screens show for `COc1cccc(S(=O)(=O)N(C)C[C@H]2Oc3cc(C4=CCCC4)ccc3S(=O)(=O)N([C@H](C)CO)C[C@H]2C)c1`?
DENV2 CPE: -4.8; E-sel inducer: 3.4; SIRT5 inh: 21.3*

What do the screens show for `CCC(=O)Nc1ccc2c(c1)C(=O)N(C)C[C@@H](OC)[C@H](C)CN(C(=O)Cc1ccccn1)[C@H](C)CO2`?
DENV2 CPE: 16.6; E-sel inducer: 0.3; SIRT5 inh: -1.5

What do the screens show for `O=C(C[C@H]1C=C[C@@H](NS(=O)(=O)c2ccc(F)cc2)[C@H](CO)O1)NCCN1CCCCC1`?
DENV2 CPE: 6.6; E-sel inducer: -1.5; SIRT5 inh: 3.3

Results for COc1ccccc1NC(=O)N1[C@@H]2CNC[C@H]1[C@@H]2c1ccc(-c2ccc(C#N)cc2)cc1 ?
DENV2 CPE: 4.3; E-sel inducer: -0.6; SIRT5 inh: 6.4

Results for Cc1cccnc1NC(=O)c1ccc(S(=O)(=O)N2CCC(C)CC2)cc1 ?
DENV2 CPE: 4.7; SIRT5 inh: -0.4

How did COC(=O)C1=C(C)N(Cc2ccccc2C(F)(F)F)C(=NCc2ccc(C(F)(F)F)cc2)NC1c1ccc(Cl)cc1 (stereo unspecified) do in these assays?
DENV2 CPE: 24.9*; E-sel inducer: -0.1; SIRT5 inh: 0.2

How did C[C@H](O)C#Cc1ccc([C@H]2[C@@H](CO)N3CCCCN(C(=O)c4ccncc4)C[C@@H]23)cc1 do in these assays?
DENV2 CPE: -9.1; E-sel inducer: -0.1; SIRT5 inh: 0.4

Results for CC(C)Cc1ccc(C(C)C(N)=Nc2ccc(O)cc2)cc1 (stereo unspecified) ?
DENV2 CPE: -3.1; E-sel inducer: 0.1; SIRT5 inh: 19.1*

How did COc1ccc2c3c(n(C)c2c1)[C@H](CO)N(CC1CC1)CC31CCN(Cc2nccs2)CC1 do in these assays?
DENV2 CPE: 45.2*; E-sel inducer: -0.3

What do the screens show for `CO[C@H]1CN(C)C(=O)c2cc(NC(=O)C3CCC3)ccc2OC[C@H](C)N(Cc2ccccn2)C[C@@H]1C`?
DENV2 CPE: -3.2; E-sel inducer: 0.0; SIRT5 inh: 3.0

Results for CC(C)=CCN1CCN(Cc2cn(C(C)C)c3ccccc23)CC1CCO (stereo unspecified) ?
DENV2 CPE: -7.1; SIRT5 inh: 22.0*

Results for O=C(C[C@H]1CC[C@H]2[C@@H](COC[C@@H](O)CN2S(=O)(=O)c2cccc(Cl)c2)O1)NC1CCC1 ?
DENV2 CPE: 2.8; E-sel inducer: 0.2; SIRT5 inh: -2.1

How did CO[C@H]1CN(C)C(=O)c2ccc(NC(=O)C3CCCC3)cc2OC[C@H](C)N(CCC(F)(F)F)C[C@@H]1C do in these assays?
DENV2 CPE: -4.8; E-sel inducer: 0.1; SIRT5 inh: 4.7

How did COc1ccc(NC(=O)N(C)C[C@H]2Oc3ccc(NS(=O)(=O)c4c(C)noc4C)cc3C(=O)N([C@@H](C)CO)C[C@H]2C)cc1 do in these assays?
DENV2 CPE: 9.7; E-sel inducer: -0.9; SIRT5 inh: 0.0

Results for Cc1noc(C)c1NC(=O)Nc1ccc2c(c1)C(=O)N([C@H](C)CO)C[C@H](C)[C@@H](CN(C)C(=O)C1CCCCC1)OCCCC[C@H](C)O2 ?
DENV2 CPE: 0.9; E-sel inducer: 0.0; SIRT5 inh: 0.2

How did CC1=[N+](C)c2ccc3ccccc3c2C1(C)C do in these assays?
DENV2 CPE: inconclusive; E-sel inducer: 196.2*; SIRT5 inh: 0.0

Results for COc1cccc(-c2cn(CC[C@H]3CC[C@@H](NC(=O)CC4CC4)[C@H](CO)O3)nn2)c1 ?
DENV2 CPE: inconclusive; E-sel inducer: 0.3; SIRT5 inh: -0.6

What do the screens show for `Cc1ccccc1-c1ccc([C@H]2[C@@H](CO)N3CCCCN(C(=O)Nc4cccc(F)c4)C[C@@H]23)cc1`?
DENV2 CPE: -11.5; E-sel inducer: -0.7; SIRT5 inh: 3.6

How did Cc1ccccc1-c1ccc(C2[C@@H]3CN(Cc4cocn4)C[C@H]2N3)cc1 (stereo partly specified) do in these assays?
DENV2 CPE: 17.3; E-sel inducer: 0.2

What do the screens show for `Cc1ccc(CN2CCN(Cc3cn(C(C)C)c4ccccc34)CC2CCO)o1` (stereo unspecified)?
DENV2 CPE: -4.5; SIRT5 inh: -0.8

Results for C[C@@H]1CN([C@H](C)CO)C(=O)c2cccc(NS(C)(=O)=O)c2O[C@H]1CN(C)CC1CCCCC1 ?
DENV2 CPE: -7.9; E-sel inducer: 0.7; SIRT5 inh: 2.5
